High-throughput results: PubChem, several laboratories
The sample as a whole holds a higher share of hits than the screen did.
UPR CHOP act: apoptotic UPR (CHOP) activation; CHO-CHOP luciferase reporter, luminescence; percent of tunicamycin response over DMSO baseline; activation, % at 10 µM; actives 0.34% (n = 330,000); AID 449763;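 active means at 10 µM dose, activation of 40% or more, normalized to positive control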
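Test system: CHO CHOP reporter cells. Input: 500 CHO-CHOP cells per well. Medium: F12 with 10% FBS. Technique: luciferase luminescence. Measure: percent activation relative to tunicamycin control. Dosing: 10 µM compound, 0.5% DMSO. Timing: 16-18 h cell attachment, then 6 h compound exposure, 37 °C.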
XBP1 UPR activ: activators of adaptive arm of unfolded protein response (XBP1); CHO-XBP1 luciferase reporter, IRE1-XBP1 UPR activation, luminescence; percent of tunicamycin response, DMSO as zero; actives 0.33% (n = 330,000); activation, % at 20 µM;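 active means versus positive control, 20 µM dose yields 30% or more activation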
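Assay system: CHO-XBP1 luciferase reporter cells; Schedule: 6 h treatment, 37 °C; Detection: glow luminescence from Steady-Glo reagent; Benchmarks: high control tunicamycin 10 µg/mL final, low control DMSO vehicle only.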
Cardio protect: myocardial damage modulation in H9c2 cells; H9c2 cardiomyocytes, H2O2 injury protection, ATPLite, 2 h; protection from H2O2 cell death, % at 20 µM; actives 0.63% (n = 360,000); AID 588492;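 active means compounds giving at least 50% protection of heart cells from peroxide-induced death in the single-dose screen, raw or plate-pattern-corrected value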
CHOP inhibitor: blocks CHOP induction under ER stress; actives 3.8% (n = 220,000); CHO-K1 CHOP-promoter luciferase, tunicamycin-induced, 15-18 h; inhibition, % at 10 µM;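 active means compounds that reduced the stress-induced luciferase reporter signal by more than about 70% of percent inhibition, limit read from the data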
iPSC survival up: increases survival of single human iPS cells | hiPSC single-cell survival, ATPlite luminescence; 100% = ROCK inhibitor wells, 0% = DMSO | survival enhancement, % at 20 µM | actives 0.044% (n = 360,000); in the data active means survival enhancement above about 18%;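 further: cells exposed to compounds for 16 hours before the ATP read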
Hits are given with their value; i = inactive; nt = no result shown.

SMILES | UPR CHOP act | XBP1 UPR activ | Cardio protect | CHOP inhibitor | iPSC survival up
NNC(=O)c1ccc(COc2ccc3ccccc3c2)cc1 | i | i | i | 85 | i
Cc1nn(C)c(Nc2ccc(Br)cc2)c1Br | i | i | i | 74.5 | i
Cc1cc(C)c(N(C(=O)Cn2nnc3ccccc32)C(C(=O)NC(C)(C)C)c2ccsc2)c(C)c1 (stereo not given) | i | i | i | i | i
Cc1ccc2nc(C(Cl)(Cl)Cl)nc(N/N=C/c3ccc([N+](=O)[O-])cc3)c2c1 | nt | nt | i | nt | i
CC(C)(C)OC(=O)N1CCC[C@H]1c1nnc(SCC(=O)Nc2ccc(Br)cc2)o1 | i | i | 60 | i | i
CCOC(=O)CN1CC(C)(C)N(CC(=O)OCC)CC1(C)C | nt | nt | i | nt | i
O=C(Nc1cnn(Cc2ccc(F)cc2)c1)c1noc2c1CCCC2 | i | i | i | i | i
Fc1ccccc1/C=N/Nc1nc(-c2ccccn2)nc2ccccc12 | 168.1 | i | nt | i | nt
CCCOc1ccc(NC(=O)CC2C(=O)N(CC)C(=S)N2CCNC(C)=O)cc1 (stereo not given) | i | i | i | i | i
O=C(CCN1C(=O)CC1c1ccco1)N1CCOCC1 (stereo not given) | nt | nt | i | nt | i
CCN(CC(=O)Nc1cc(Cl)ccc1C)C(=O)C1CCN(c2ncnc3sc(C)c(C)c23)CC1 | nt | nt | 77 | nt | i
CC(C)c1nc2sc3c(NCc4ccco4)ncnc3c2c2c1COC(C)(C)C2 | i | i | i | 78 | i
COc1ccc(/C=N/n2c(=O)[nH]c3c([nH]c4ccc(Br)cc43)c2=O)cc1CN1CCOCC1 | i | i | i | i | i
Cc1cc(C)c(C)c(OCCCCn2cnc3ccccc3c2=O)c1 | i | i | i | 91 | i
O=C1NC(=Nc2ccc(Cl)cc2)SC1Cc1cc(Cl)ccc1Cl (stereo not given) | i | i | i | 70.6 | i
O=S(=O)(c1ccc(Cl)cc1)N1CCNCC1 | i | i | i | i | i
CCCC1=C(C(=O)OCC)C(c2ccc(OC)c(C)c2OC)C(C#N)=C(N)O1 (stereo not given) | i | i | i | 72 | i
CCCCc1c(-c2cccc(Br)c2)ncn1CCc1ccccc1OC | nt | nt | nt | nt | i
CC(NC(=O)COC(=O)CCc1nc2ccccc2c(=O)[nH]1)c1ccccc1 (stereo not given) | i | i | i | i | i
CCN1C(=O)/C(=C2\SC(N3CCOCC3)=NC2=O)c2ccccc21 | i | i | i | nt | i
C=CCN1C(=O)/C(=C2\SC(N3CCOCC3)=NC2=O)c2cc(Br)ccc21 | i | i | 76 | i | i
OC(COc1ccccc1)Cn1c2ccccc2c2ccccc21 (stereo not given) | i | i | i | 89 | i
O=C(Nc1ccc2c(c1)[nH]c(=O)c1ccccc12)C(F)(F)F | nt | nt | 64.3 | nt | i
NS(=O)(=O)c1ccc(CCNC(=O)CSc2nc3c(sc(=S)n3-c3ccccc3)c(=O)[nH]2)cc1 | nt | nt | i | nt | i
O=C(Nc1ccc(O)c2c(=O)cc(-c3ccccc3Cl)oc12)c1ccc(Cl)c(Cl)c1 | i | i | i | 94 | i
SMILES | UPR CHOP act | XBP1 UPR activ | Cardio protect | CHOP inhibitor | iPSC survival up
CC1CCC(C(C)C)C(OC(=O)COC(=O)c2ccc(N)cc2)C1 (stereo not given) | i | i | i | 84 | i
CN(CC(=O)Nc1ccc(OC(F)(F)F)cc1)C(=O)c1ccccc1SCC(=O)N1CCCC1 | nt | nt | i | nt | i
Cc1ccc(-c2cn3nc(C)c(C)nc3n2)cc1 | i | i | i | 81 | i
Cc1ccc(NC(=O)C2SC(=Nc3ccccc3)C(C(=O)Nc3ccc(Cl)cc3)=C2N)cc1 (stereo not given) | nt | nt | i | i | i
CN1CCN(c2ccccc2NC(=O)c2cccc(OCc3ccccc3)c2)CC1 | i | i | i | 78 | i
Cc1ccccc1N1CCN(C2CCCN(C(=O)c3ccnn3C)C2)CC1 (stereo not given) | i | i | i | nt | i
Cc1c(C(=O)NCc2ccc(C(F)(F)F)cc2)sc(=O)n1Cc1ccc(S(=O)(=O)N(C)C)cc1 | nt | nt | i | nt | i
CC1CCCC(NC(=O)c2cc(S(=O)(=O)N3CCCCC3)c[nH]2)C1C (stereo not given) | nt | nt | i | nt | i
CC[C@H](CO)Nc1nc(Nc2cccc(Cl)c2)c2ncn(C(C)C)c2n1 | i | i | i | 83.3 | i
CC(C)(C)NC(=O)Cn1cc(C#N)c2cc(Br)ccc21 | i | i | i | 78.8 | i
N#C/C(=C\c1cccn1S(=O)(=O)c1cccc([N+](=O)[O-])c1)S(=O)(=O)c1ccc(F)cc1 | nt | nt | i | nt | i
O=C1NC[C@H](c2ccccc2)OC(=O)[C@H](Cc2ccc(F)cc2)CC/C=C/C[C@H]1CC(=O)N(CCO)Cc1ccccc1 | i | i | 52 | nt | i
O=C(Nc1nccs1)c1c(O)c2cccc3c2n(c1=O)CCC3 | i | i | nt | 108 | nt
CC(C)=CCC/C(C)=C/Cc1c(O)ccc(C(=O)/C=C/c2ccc(O)cc2)c1O | i | i | i | 85.8 | i
Cc1ccc(C(=O)NCC(=O)OCC(=O)c2cc(C)n(Cc3ccco3)c2C)cc1 | i | i | i | i | i
Cc1ccc(N2C(=O)C3C4C=CC(CNC(=S)N5CCN(c6cccc(C)c6)C(C)C5)(O4)C3C2=O)cc1 (stereo not given) | i | i | i | 92 | i
CCN(CC)CCCNc1nc2cc(OC)c(OC)cc2c2nc(-c3ccccc3)nn12 | i | i | i | i | i
COc1ccc(NC2=Nc3ccccc3N3C2=Nc2c(c(C)nn2-c2ccc(C)cc2)C3c2cccnc2)cc1 (stereo not given) | i | i | i | i | i
COCCNC(=O)C1(C)CCCN(Cc2ccc(Cl)nc2)C1 (stereo not given) | nt | nt | i | nt | i
CCn1c(CCCOc2ccc(Cl)cc2Cl)nnc1SCC(=O)Nc1cc(F)ccc1C | i | i | i | 84 | i
CCCCCn1nc(C(=O)OCC(=O)c2c(N)n(C)c(=O)n(C)c2=O)c2ccccc2c1=O | i | i | 66 | i | i
Cc1cc(C=O)c(C)n1-c1cc(C(F)(F)F)ccc1N1CCOCC1 | i | i | 138 | i | i
COc1ccc2cc3c(N)nn(C(=O)c4cccc([N+](=O)[O-])c4)c3nc2c1 | i | i | i | 77 | i
COc1ccc(CN2C(=O)CCC2(C)c2nnnn2-c2ccc3c(c2)OCCO3)cc1 (stereo not given) | nt | nt | nt | nt | i
CC(=O)N(CC(=O)N(CC(=O)O)c1ccc(Cl)cc1)c1ccc(Cl)cc1 | nt | nt | i | nt | i
SMILES | UPR CHOP act | XBP1 UPR activ | Cardio protect | CHOP inhibitor | iPSC survival up
O=C(O)c1ccc(OCC(O)Cn2c3ccccc3c3ccccc32)cc1 (stereo not given) | i | i | i | i | i
Cc1nccn1CC(=O)c1ccccc1 | nt | nt | i | nt | i
COc1cccc(/C=N/NC(=O)COc2cccc3cccnc23)c1O | i | i | i | i | i
Cn1c(N/N=C/c2cccs2)cc(=O)n(C)c1=O | i | i | i | i | i
COc1ccc(OC)c(Nc2nc3ccc(C)cc3n3cnnc23)c1 | i | i | i | nt | i
Cc1cccc(-c2cc3c(nn2)-c2ccccc2C3=O)c1 | i | i | i | i | i
CCSc1nnc(NC(=O)c2cc(C)oc2C)s1 | i | i | i | 78 | i
C(=N\NC(=Nc1ccccc1)c1ccccn1)/c1ccccn1 | i | i | i | i | i
CC(=O)Nc1c(O)c2ccccc2[nH]c1=O | i | i | i | i | i
